In ChEMBL document CHEMBL3351346, “Design, synthesis, structure-function relationship, bioconversion, and pharmacokinetic evaluation of ertapenem prodrugs” (J Med Chem, 2014):

Experiments:
[1] = Stability in rat plasma assessed as compound remaining at 50 uM at 37 degC after 60 mins by LC-MS/MS method; format: ADME, cell-free; details: read-out: Stability
Summary of the method: (§1)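 Prodrugs were incubated in rat or human plasma for 60 min. Disappearance of prodrug and concomitant appearance of ertapenem were followed by LC-MS/MS, and in selected cases monoesters from partial hydrolysis were also monitored. Ertapenem itself was incubated the same way as a control.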

[2] = Stability in human plasma assessed as compound remaining at 50 uM at 37 degC after 60 mins by LC-MS/MS method; format: ADME, cell-free; details: read-out: Stability; summary of the method: as §1
[3] = Stability in pH 2.0 simulated gastric fluid assessed as compound degradation to beta-lactam ring open products at 1 uM after 60 mins by LC-MS/MS method; format: ADME; details: read-out: Drug degradation
Summary of the method: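 Incubation was in simulated gastric fluid (SGF, pH 2.0) for 60 min, with loss to the β-lactam ring-opened product measured by LC-MS/MS.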

[4] = Stability in pH 6.5 simulated gastrointestinal fluid assessed as compound remaining at 50 uM after 3 hrs by LC-MS/MS method; format: ADME; details: read-out: Stability
Summary of the method: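 Compounds at 50 μM were incubated in fasted-state simulated intestinal fluid (FaSSIF, pH 6.5) for over 3 h. Percent remaining was determined by LC-MS/MS.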

[5] = Stability in pH 7.4 phosphate buffer assessed as compound remaining at 50 uM after 3 hrs by LC-MS/MS method; format: physicochemical; details: read-out: Stability
[6] = AUC (0 to 8 hrs) in fasted Sprague-Dawley rat at 10 mg/kg dosed through intraduodenal route by LC-MS/MS method; format: ADME, organism-based, Plasma; design: time < 8 hr, dose 10 mg/kg, route intraduodenal; details: Sprague-Dawley, plasma
Summary of the method: (§2)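 Prodrugs were given intraduodenally to bypass stomach acid. Plasma was sampled at intervals over 8 h, and parent prodrug, the two monoester metabolites and ertapenem were quantified by LC-MS/MS. The lower limit of quantitation was 5 nM. AUC(0–8) was used, and it differed from AUC(0–∞) by ±20%. Vehicles were 30% Captisol or 0.5% methylcellulose, as solution or suspension depending on compound.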

Rattus norvegicus [7] = test: AUC (0 to 8 hrs) in fasted Sprague-Dawley rat assessed as ertapenem level at 10 mg/kg dosed through intraduodenal route by LC-MS/MS method; format: ADME, organism-based, Plasma; design: time < 8 hr, dose 10 mg/kg, route intraduodenal; details: in vivo, other; summary of the method: as §2
Rattus norvegicus [8] = test: Oral bioavailability in fasted Sprague-Dawley rat assessed as ertapenem level at 10 mg/kg dosed through intraduodenal route by LC-MS/MS method; format: ADME, organism-based; details: in vivo
Summary of the method: (§3)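 After intraduodenal dosing, plasma over 8 h was analysed by LC-MS/MS. Bioavailability was calculated as dose-normalized AUC of ertapenem formed from the prodrug divided by dose-normalized AUC of ertapenem dosed iv. Vehicle was 30% Captisol or 0.5% methylcellulose.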

Rattus norvegicus [9] = test: Oral bioavailability in fasted Sprague-Dawley rat assessed as ertapenem and monoetser metabolites level at 10 mg/kg dosed through intraduodenal route by LC-MS/MS method; format: ADME, organism-based; details: in vivo
Summary of the method: (§4)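 Total absorption followed intraduodenal dosing with LC-MS/MS of plasma over 8 h. It was calculated as the combined dose-normalized AUC of circulating parent prodrug, ertapenem and two monoesters, divided by dose-normalized AUC of ertapenem given iv. Vehicle was 30% Captisol or 0.5% methylcellulose.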

[10] = AUC (0 to 8 hrs) in fasted Beagle dog at 6.18 mg/kg dosed through intraduodenal route by LC-MS/MS method; format: ADME, organism-based, Canis lupus familiaris; design: time < 8 hr, dose 6.18 mg/kg, route intraduodenal; details: plasma; summary of the method: as §2
Canis familiaris [11] = test: AUC (0 to 8 hrs) in fasted Beagle dog assessed as ertapenem level at 6.18 mg/kg dosed through intraduodenal route by LC-MS/MS method; format: ADME, organism-based, Canis lupus familiaris, Plasma; design: time < 8 hr, dose 6.18 mg/kg, route intraduodenal; details: in vivo, other; summary of the method: as §2
Canis familiaris [12] = test: AUC (0 to 8 hrs) in fasted Beagle dog assessed as 8-OH, C-3 ester level at 6.18 mg/kg dosed through intraduodenal route by LC-MS/MS method; format: ADME, organism-based, Canis lupus familiaris, Plasma; design: time < 8 hr, dose 6.18 mg/kg, route intraduodenal; details: in vivo, other; summary of the method: as §2
Canis familiaris [13] = test: AUC (0 to 8 hrs) in fasted Beagle dog assessed as 8-OH, benzoate ester level at 6.18 mg/kg dosed through intraduodenal route by LC-MS/MS method; format: ADME, organism-based, Canis lupus familiaris, Plasma; design: time < 8 hr, dose 6.18 mg/kg, route intraduodenal; details: in vivo, other; summary of the method: as §2
Canis familiaris [14] = test: Oral bioavailability in fasted Beagle dog assessed as ertapenem level at 6.18 mg/kg dosed through intraduodenal route by LC-MS/MS method; format: ADME, organism-based, Canis lupus familiaris; details: in vivo; summary of the method: as §3
Canis familiaris [15] = test: Oral bioavailability in fasted Beagle dog assessed as assessed as ertapenem and monoetser metabolites level at 6.18 mg/kg dosed through intraduodenal route by LC-MS/MS method; format: ADME, organism-based, Canis lupus familiaris; details: in vivo; summary of the method: as §4
[16] = Oral drug absorption in fasted Beagle dog at 6.18 mg/kg dosed through intraduodenal route by LC-MS/MS method; format: ADME, organism-based, Canis lupus familiaris; design: dose 6.18 mg/kg, route intraduodenal; details: in vivo; summary of the method: as §4
[17] = AUC (0 to 8 hrs) in fasted Beagle dog at 10 mg/kg dosed through intraduodenal route by LC-MS/MS method; format: ADME, organism-based, Canis lupus familiaris, Plasma; design: time < 8 hr, dose 10 mg/kg, route intraduodenal; details: Beagle, plasma; summary of the method: as §2
Canis familiaris [18] = test: AUC (0 to 8 hrs) in fasted Beagle dog assessed as ertapenem level at 10 mg/kg dosed through intraduodenal route by LC-MS/MS method; format: ADME, organism-based, Canis lupus familiaris, Plasma; design: time < 8 hr, dose 10 mg/kg, route intraduodenal; details: in vivo, other; summary of the method: as §2
Canis familiaris [19] = test: AUC (0 to 8 hrs) in fasted Beagle dog assessed as 8-OH, C-3 ester level at 10 mg/kg dosed through intraduodenal route by LC-MS/MS method; format: ADME, organism-based, Canis lupus familiaris, Plasma; design: time < 8 hr, dose 10 mg/kg, route intraduodenal; details: in vivo, other, BLD = below limit of detection; summary of the method: as §2
Canis familiaris [20] = test: Oral bioavailability in fasted Beagle dog assessed as ertapenem level at 10 mg/kg dosed through intraduodenal route by LC-MS/MS method; format: ADME, organism-based, Canis lupus familiaris; details: in vivo, BLD = below limit of detection; summary of the method: as §3
Canis familiaris [21] = test: Oral bioavailability in fasted Beagle dog assessed as assessed as ertapenem and monoetser metabolites level at 10 mg/kg dosed through intraduodenal route by LC-MS/MS method; format: ADME, organism-based, Canis lupus familiaris; details: in vivo; summary of the method: as §4
[22] = Oral drug absorption in fasted Beagle dog at 10 mg/kg dosed through intraduodenal route by LC-MS/MS method; format: ADME, organism-based, Canis lupus familiaris; design: dose 10 mg/kg, route intraduodenal; details: in vivo; summary of the method: as §4
[23] = AUC (0 to 8 hrs) in fasted Sprague-Dawley rat at 1 mg/kg, iv by LC-MS/MS method; format: ADME, organism-based; design: time < 8 hr, dose 1 mg/kg, route intravenous; details: plasma
Canis familiaris [24] = test: AUC (0 to 8 hrs) in fasted Beagle dog assessed as ertapenem level at 1 mg/kg, iv by LC-MS/MS method; format: ADME, organism-based, Canis lupus familiaris, Plasma; design: time < 8 hr, dose 1 mg/kg, route intravenous; details: in vivo

## CC(C)OC(=O)C1=C(S[C@@H]2CN[C@H](C(=O)Nc3cccc(C(=O)OC(C)C)c3)C2)[C@H](C)[C@@H]2[C@@H]([C@@H](C)O)C(=O)N12
[1]
  remaining at 1 h, 50 µM: 0%
[2]
  remaining at 1 h, 50 µM: 16%
[3]
  degraded at 1 h, 1 µM: > 25%
[4]
  remaining at 3 h, 50 µM: > 95%
[5]
  remaining at 3 h, 50 µM: > 95%
[6]
  AUC(0-t) at 8 h: 0.09 µM·h
Rattus norvegicus [7]
  AUC: < 0.1 µM·h
Rattus norvegicus [8]
  F: < 0.1%
Rattus norvegicus [9]
  F: 0.1%
[10]
  AUC(0-t) at 8 h: 1.6 µM·h
Canis familiaris [11]
  AUC: 0.2 µM·h
Canis familiaris [12]
  AUC: 0.2 µM·h
Canis familiaris [13]
  AUC: 0.3 µM·h
Canis familiaris [14]
  F: 0.5%
Canis familiaris [15]
  F: 5.1%
[16]
  Fa: 5.1%

## CC(C)CCC[C@@H](C)[C@H]1CC[C@H]2[C@@H]3CC=C4C[C@@H](OC(=O)COC(=O)c5cccc(NC(=O)[C@@H]6C[C@H](SC7=C(C(=O)OCC(F)(F)F)N8C(=O)[C@H]([C@@H](C)O)[C@H]8[C@H]7C)CN6)c5)CC[C@]4(C)[C@H]3CC[C@]12C
[1]
  remaining at 1 h, 50 µM: 97%
[2]
  remaining at 1 h, 50 µM: 92%
[3]
  degraded at 1 h, 1 µM: > 25%
[4]
  remaining at 3 h, 50 µM: > 95%
[5]
  remaining at 3 h, 50 µM: > 95%
[17]
  AUC(0-t) at 8 h: < 0.1 µM·h
Canis familiaris [18]; BLD = below limit of detection
  AUC: BLD
Canis familiaris [19]
  AUC: BLD
Canis familiaris [20]
  F: BLD
Canis familiaris [21]
  F: 0.1%
[22]
  Fa: < 0.1%

## C[C@@H](O)[C@H]1C(=O)N2C(C(=O)[O-])=C(S[C@@H]3CN[C@H](C(=O)Nc4cccc(C(=O)O)c4)C3)[C@H](C)[C@H]12.O.[Na+]
[1]
  remaining at 1 h, 50 µM: 100%
[2]
  remaining at 1 h, 50 µM: 100%
[3]
  degraded at 1 h, 1 µM: > 25%
[4]
  remaining at 3 h, 50 µM: > 95%
[5]
  remaining at 3 h, 50 µM: > 95%
[23]
  AUC(0-t) at 8 h: 7.8 µM·h
Rattus norvegicus [7]
  AUC: 0.5 µM·h
Rattus norvegicus [8]
  F: 0.7%
Rattus norvegicus [9]
  F: 0.7%
Canis familiaris [18]
  AUC: 1.4 µM·h
Canis familiaris [24]
  AUC: 8.9 µM·h
